Screening results from PubChem.
This is a sample that favours compounds with a hit; in the whole collection about 5.8% have one here.
ROMK primary = modulators of human ROMK potassium channel | P48048 | Tet-inducible ROMK, thallium flux fluorescence; actives lie on both sides | B-score at 10 µM | 130,000 compounds, 2% hits;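 active = signal ratio slope over the read window, or its plate-corrected B-score, at least 3 SD from the plate mean, either direction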;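 note: B-score of the F/F0 ratio slope over 7 to 12 s after thallium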
NCF1 inh = inhibitors of human p47phox binding; P14598; inhibition, % at 24.7 µM; 220,000 compounds, 0.53% hits; p47phox/p22phox peptide binding, fluorescence polarization, 2 h;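 active = inhibition above about 30%, limit read from the data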;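 note: 0% = p47phox with labelled peptide and 100% = labelled peptide alone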
KCC2 mod = KCC2 (human) Cl- transport modulation. 190,000 compounds, 2.2% hits. KCC2 cells, thallium flux FluoZin-2 fluorescence. B-score of Tl+ flux slope (higher = more flux/activation; lower = inhibition) at 10 µM. Q9H2X9;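 active = thallium flux slope and its plate-corrected score both differing from the plate sample mean at a set confidence after two filtering rounds, in either direction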;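 note: slope of fluorescence scaled to starting intensity during 10 to 20 s after thallium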
Target sequence (Q9H2X9 whole entry, looked up): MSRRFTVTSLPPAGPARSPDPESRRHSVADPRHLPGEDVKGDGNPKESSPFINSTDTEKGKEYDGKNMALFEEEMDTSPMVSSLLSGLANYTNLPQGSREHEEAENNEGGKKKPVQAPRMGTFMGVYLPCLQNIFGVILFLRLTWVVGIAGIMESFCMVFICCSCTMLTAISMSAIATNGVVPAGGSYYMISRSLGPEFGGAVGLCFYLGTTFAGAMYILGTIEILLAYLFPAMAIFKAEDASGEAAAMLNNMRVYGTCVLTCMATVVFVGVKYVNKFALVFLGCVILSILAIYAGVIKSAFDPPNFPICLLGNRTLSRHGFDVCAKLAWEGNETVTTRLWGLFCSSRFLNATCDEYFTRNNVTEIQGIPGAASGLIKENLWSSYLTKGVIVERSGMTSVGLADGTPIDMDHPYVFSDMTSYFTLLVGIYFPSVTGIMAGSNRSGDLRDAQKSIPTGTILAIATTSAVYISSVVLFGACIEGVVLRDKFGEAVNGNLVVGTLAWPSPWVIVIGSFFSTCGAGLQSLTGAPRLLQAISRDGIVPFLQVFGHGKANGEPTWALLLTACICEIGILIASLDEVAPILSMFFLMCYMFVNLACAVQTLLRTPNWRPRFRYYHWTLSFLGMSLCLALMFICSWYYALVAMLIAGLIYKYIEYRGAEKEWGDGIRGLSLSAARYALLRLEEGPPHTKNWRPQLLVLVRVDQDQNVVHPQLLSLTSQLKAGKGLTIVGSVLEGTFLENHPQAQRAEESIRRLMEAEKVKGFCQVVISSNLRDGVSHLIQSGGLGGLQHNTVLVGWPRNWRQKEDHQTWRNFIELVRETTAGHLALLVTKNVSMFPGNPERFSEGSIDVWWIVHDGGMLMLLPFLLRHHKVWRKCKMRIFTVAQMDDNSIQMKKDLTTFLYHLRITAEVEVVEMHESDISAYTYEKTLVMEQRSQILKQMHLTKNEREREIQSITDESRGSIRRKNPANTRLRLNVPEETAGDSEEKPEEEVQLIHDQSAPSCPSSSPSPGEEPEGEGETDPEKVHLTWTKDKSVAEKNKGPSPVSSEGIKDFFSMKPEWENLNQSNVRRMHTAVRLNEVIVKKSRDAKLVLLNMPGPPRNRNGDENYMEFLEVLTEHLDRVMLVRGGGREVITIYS
WT yeast gro inh = growth inhibition of WT yeast, mitochondrial fusion screen; 190,000 compounds, 2.1% hits; mitochondrial fusion phenotypic screen, WT strain; inhibition, % at 10 µM; in the data active = inhibition above about 58%; tested in S. cerevisiae
14-3-3 Bad inh = disrupts binding of bovine 14-3-3 zeta to phospho-Bad peptide; P63103; TR-FRET 14-3-3zeta/Dy647-pBad peptide displacement, 1 h; inhibition, % at 21.7 µM; 220,000 compounds, 0.71% hits; AID 781;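 active = inhibition above about 70%, limit read from the data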;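 note: 0% = full 14-3-3 plus peptide FRET controls and 100% = background without 14-3-3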
RBBP9 inhibitor = human RBBP9 hydrolase inhibition | inhibition, % at 7.94 µM | O75884 | AID 1515 | 220,000 compounds, 0.2% hits | recombinant RBBP9, FP-Rh probe fluorescence polarization;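 active = inhibition above the campaign mean of all tested compounds plus 3 SD, cut at about 14% in these data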;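 note: plate controls were DMSO wells with RBBP9 for no effect and wells lacking RBBP9 protein for full effect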
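Controls: DMSO-treated enzyme wells and wells lacking RBBP9 | Material: RBBP9 protein | Technique: Fluorescence polarization | Replication: Single well per compound, no replicates | Buffer or medium: Tris-NaCl-Pluronic buffer, pH 8.0 | Timing: 30 min compound preincubation, 45 min probe labeling, 25 °C | Read-out basis: Percent inhibition from mP, scaled between DMSO and no-protein wells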
ROMK hit retest = retested hit modulating human ROMK potassium channel | shares compounds with ROMK primary | ROMK thallium flux, fluorescence ratio; stronger effect = lower value | normalized thallium flux (F/F0 slope) at 10 µM | 3,000 compounds, 54% hits | AID 1917;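 active = Flux at 10 µM at least 3 SD below or above vehicle control mean in one or both replicates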
Active calls of the source: *; ? = inconclusive; . = no result given.

SMILES | ROMK primary | NCF1 inh | KCC2 mod | WT yeast gro inh | 14-3-3 Bad inh | RBBP9 inhibitor | ROMK hit retest
Cc1ccc2nc(C)cc(C(=O)OCC(=O)Nc3cccnc3Cl)c2c1 | 0.21 | -48 | 0.037 | 18 | -11 | -7 | .
COc1cc(C2C(C#N)=C(N)N(c3cccnc3)C3=C2C(=O)CCC3)ccc1O (stereo not drawn) | -0.41 | -25 | 0.034 | -2 | -6 | -3 | .
COc1ccc(C2=C(SC)CC2=NC(C)(C)C)cc1 | -4.7* | -24 | 0.51 | -3 | 1 | -5 | 0.046*
O=C(NCCc1cccc(F)c1)/C(=C/c1cccnc1)NC(=O)c1ccccc1 | 0.5 | -7 | -0.32 | 0 | 3 | -9 | .
OC1CCN(Cc2cccc(Oc3ccccc3)c2)CC1 | . | -3 | 0.0065 | 1 | -12 | 3 | .
CCc1ccc2nc(NC(=O)c3ccc(N4C(=O)CCC4=O)cc3)sc2c1 | . | -15 | -1.3 | . | 7 | -3 | .
COC(=O)c1c(NC(=O)C2CC2)sc(C(=O)Nc2ccccc2)c1C | 0.38 | -13 | -0.89 | -5 | -11 | 0 | .
O=C(CCC1CCCCC1)NNC(=O)NC12CC3CC(CC(C3)C1)C2 | -3.1* | -11 | 0.36 | -5 | 1 | -5 | 0.071
CN(/N=C/c1c[nH]c2ccccc12)c1cnn(-c2ccc(F)c(Cl)c2)c(=O)c1Cl | -1.4 | -27 | 0.019 | 8 | 3 | -6 | .
Cc1cc(=O)oc2c(C(=O)/C=C\c3cccs3)c(O)ccc12 | -5.7* | -25 | 0.028 | 28 | -7 | -2 | 0.05*
c1ccc(C[n+]2c(-c3ccccc3)csc2Nc2ccccc2)cc1 | . | -6 | 0.5 | 10 | 13 | -5 | .
COCCCNCCCOc1ccc(C)cc1Br | -0.44 | 6 | 0.053 | -2 | 7 | -3 | .
CCOC(=O)C1=C(c2ccccc2)NC(N)=NC1c1ccc(OCc2ccc(C(=O)OC)cc2)cc1 (stereo not drawn) | . | 84* | -0.3 | . | 90* | 5 | 0.053*
CC(C)c1ccc(N2C(=O)CC(NNC(=O)c3cccnc3)C2=O)cc1 (stereo not drawn) | . | 7 | 0.13 | . | -5 | -5 | .
N/C(Cc1cccs1)=N\OC(=O)COc1ccc(Br)cc1Cl | . | 4 | -0.53 | 14 | 11 | -8 | .
O=C(CSc1nnc(-c2ccco2)o1)c1ccccc1 | . | -5 | -0.22 | . | -4 | -2 | 0.074
COc1ccc(OC)c(N(CC(=O)Nc2ccc3c(c2)OCO3)S(=O)(=O)c2ccccc2)c1 | -2.8* | -4 | -1.9 | 14 | 14 | -6 | 0.075
CSc1cccc(NC(=O)C2CCCN2S(=O)(=O)c2ccc(Br)s2)c1 (stereo not drawn) | -3.1* | -17 | -1.9 | 27 | 0 | -8 | 0.061*
O=C(O)CCCNC(=O)CCCn1nnc2ccccc2c1=O | . | -8 | 0.26 | . | -11 | -3 | .
CC1=Nc2cc(C(=O)NCCCOC(C)C)ccc2Sc2ccccc21 | 2.9* | -12 | -1.5 | 5 | -8 | -1 | 0.091
COC(=O)CC1=C(C(=O)OC)[C@@H](c2ccccc2[N+](=O)[O-])C(C#N)=C(N)O1 | . | -3 | 0.095 | . | -6 | 0 | .
CCCN1CNc2c(c(=O)[nH]c(=S)n2CCc2ccc(OC)c(OC)c2)C1 | 0.75 | -22 | 0.097 | 5 | -4 | 0 | .
Cc1nc(-c2ccc([N+](=O)[O-])cc2)sc1C(=O)O | 1.9 | -9 | 0.53 | 0 | 29 | 1 | .
CCCCn1c(=O)c(CCC(=O)OCC(=O)NCc2ccc(OC)c(OC)c2)nc2ccccc21 | 0.04 | -6 | -0.41 | -13 | 0 | -3 | .
Cc1ccc(NC(=O)CS(=O)(=O)c2cn(CC(=O)N3CCOCC3)c3ccccc23)cc1 | 0.66 | -9 | -2.3 | 0 | 7 | -7 | .
SMILES | ROMK primary | NCF1 inh | KCC2 mod | WT yeast gro inh | 14-3-3 Bad inh | RBBP9 inhibitor | ROMK hit retest
Cc1ccc(C)c2[nH]c(=O)c(CN(CC3CCCO3)C(=S)NCc3ccco3)cc12 (stereo not drawn) | -3.5* | -6 | -1.1 | . | -3 | -7 | ?
Cc1cccc(NC(=O)CN2C(=O)S/C(=C\c3ccc(O)c([N+](=O)[O-])c3)C2=O)c1 | -0.63 | -11 | -1.5 | 33 | 1 | -2 | .
Cc1sc2c(c1C)CN(CCN1CCOCC1)CN2C(=O)c1ccccc1 | -0.54 | -9 | 0.3 | -7 | -21 | -11 | .
COc1ccc(NS(=O)(=O)c2ccc(NS(C)(=O)=O)cc2)cc1 | -3.2* | -6 | . | 3 | -3 | -7 | 0.083
Cc1cccc(NC(=O)Cn2nnc3ccccc32)c1 | 0.57 | -9 | 1.8 | 16 | -6 | -8 | .
COc1ccc2c(c1)nc(N)n2Cc1ccccc1 | -3* | -2 | 0.42 | 3 | -10 | -10 | 0.053*
CCN(CC)c1ccc(N=Cc2cc(Br)ccc2O)cc1 | -5.6* | -39 | -1.8 | 13 | -14 | 6 | 0.064*
COC(=O)c1ccc(NC(=O)c2sc3nc(-c4ccccc4)cn3c2C)cc1 | . | 14 | -0.82 | -1 | 0 | -1 | ?
Cc1ccc2[nH]c3c(N4CCCCCC4)ncnc3c2c1 | -4* | -12 | . | -1 | -1 | -8 | 0.058*
CCCCCCN1C=CC=C/C1=C\C=C(C#N)C#N | -4.4* | -1 | -3.2 | . | 1 | 5 | 0.043*
Cc1ccc(C)c(N2CCN(C(=O)c3ccc(CSc4nc5ccncc5[nH]4)cc3)CC2)c1 | -4.2* | -1 | -1.9 | 1 | 18 | -4 | 0.072
COCCn1nnnc1C(c1ccc(OC)cc1)N1CCC(C)CC1 (stereo not drawn) | . | -5 | 0.47 | -21 | 5 | -8 | .
N#C/C(=C\c1ccc(OCc2cccc(C(=O)O)c2)cc1)C(=O)NCc1ccco1 | . | -21 | -2.2 | . | 10 | -1 | 0.039*
CCn1cc(C(=O)OCC(=O)OC2CC(C)CCC2C(C)C)c(=O)c2ccc(C)nc21 (stereo not drawn) | 2.7* | -7 | . | 70* | 9 | -1 | 0.064*
N#CC1=C(N)NC(SCc2ccc(Br)cc2)=C(C#N)C12CCCCC2 | -3.9* | -38 | -1.3 | 67* | -19 | -1 | 0.077
Nc1c(C=C2C=CC(=O)C=C2)c(=O)nc2snc(SCc3ccccc3)n12 | . | -62 | . | . | -3 | -12 | ?
N#C/C(=C/c1ccc(N2CCOCC2)o1)c1ccc(Cl)cc1 | . | -74 | 0.037 | 9 | 7 | -3 | 0.051*
COc1ccc(NC(=O)/C(C#N)=C/c2ccc(Sc3nncn3C)c([N+](=O)[O-])c2)cc1 | -6.5* | 6 | . | 7 | 26 | -3 | 0.036*
O=C(N/N=C/c1c(O)n(-c2ccccc2Cl)c(=O)c2ccccc12)c1cccnc1 | -3.6* | -5 | -1.3 | 15 | -19 | 1 | 0.058*
Cc1cc(CNC(=O)CC2C(=O)NCCN2CC(C)(C)C)nn1C (stereo not drawn) | -0.52 | 12 | . | -12 | -9 | 2 | .
COc1ccc(S(=O)(=O)NCCSCc2ccco2)cc1 | -0.7 | -6 | . | 11 | -13 | -8 | .
